According to ChEMBL document CHEMBL3243935, “Analgesic and tranquilizing activity of 5,8-disubstituted 2-aminomethyl-3,4-dihydronaphthalenes” (J Med Chem, 1978):
Active and inactive are the calls of the source.

Tests used:
[1] = test system: Rattus norvegicus; assay: Neuroleptic activity in decarboxylase-inhibited Sprague-Dawley CD rat brain assessed as increase in DOPA accumulation at 0.056 mmol/kg relative to control; assay type: functional; parameters: scale not given: the % may be the effect or the level left
[2] = test system: Rattus norvegicus; assay: Neuroleptic activity in ip dosed Sprague-Dawley CD rat assessed as reversal of amphetamine-induced stereotypy compound administered 1hr prior challenge; assay type: functional
Method in brief: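 Rats dosed ip, then given amphetamine sulfate 5 mg/kg 1 h later. The ED50 is the dose that reverses the amphetamine-induced stereotypy.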

[3] = test system: Mus musculus; assay: Analgesic activity in Swiss CD mouse assessed as elevation of response latency at 100 mg/kg, ip measured 0.5 hr post treatment by tail flick method relative to control; assay type: functional; conditions: route intraperitoneal
Method in brief: (§1)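 Male mice, about 20 g, dosed ip in saline (solution or suspension). High-intensity heat was focused on the tail, and latency to a sudden tail flick was timed, with a 10-s cutoff. Tests ran at 0.5 and 2 h post-dose, with at least ten mice per dose. Percent control = mean latency ÷ mean control latency × 100; 200% was the lower bound of activity.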

[4] = test system: Mus musculus; assay: Analgesic activity in Swiss CD mouse assessed as elevation of response latency at 100 mg/kg, ip measured 2 hrs post treatment by tail flick method relative to control; assay type: functional; conditions: route intraperitoneal; method in brief: as §1
[5] = test system: Mus musculus; assay: Analgesic activity in Swiss CD mouse at 100 mg/kg, ip measured 2 hrs post treatment by hot-plate method relative to control; assay type: functional; conditions: route intraperitoneal
Method in brief: (§2)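 Male mice, about 20 g, dosed ip in saline. Each mouse was dropped into a glass cylinder on an aluminium plate held at 57 °C. Latency to the first flick of a hind foot was timed at 0.5 and 2 h post-dose, with a 10-s cutoff. At least ten mice per dose. Percent control = mean latency ÷ mean control latency × 100; 200% was the lower bound of activity.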

[6] = test system: Mus musculus; assay: Analgesic activity in Swiss CD mouse at 100 mg/kg, ip measured 0.5 hr post treatment by hot-plate method relative to control; assay type: functional; conditions: route intraperitoneal; method in brief: as §2
[7] = test system: Mus musculus; assay: Toxicity in Swiss CD mouse assessed as loss of righting reflex at 100 mg/kg, ip measured 0.5 hr post treatment; assay type: organism-based; parameters: dose 100 mg/kg, route intraperitoneal; conditions: in vivo
Method in brief: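 Male Swiss CD mice (about 20 g) given compound ip in saline solution or suspension, usually 5 mL/kg, during hot-plate/tail-flick screening. At least ten mice per dose. Loss of righting reflex noted at 0.5 h after dosing.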

[8] = test system: Mus musculus; assay: Analgesic activity in Swiss CD mouse at 56 mg/kg, ip measured 0.5 hr post treatment by hot-plate method relative to control; assay type: functional; conditions: route intraperitoneal; method in brief: as §2
[9] = test system: Mus musculus; assay: Analgesic activity in Swiss CD mouse assessed as elevation of response latency at 56 mg/kg, ip measured 0.5 hr post treatment by tail flick method relative to control; assay type: functional; conditions: route intraperitoneal; method in brief: as §1
[10] = test system: Canis familiaris; assay: Analgesic activity in dog assessed as increase in response threshold at 16 mg/kg, sc measured 0.5 to 2 hrs post treatment by radiant heat method relative to control; assay type: functional, organism-based; parameters: dose 16 mg/kg; conditions: Canis lupus familiaris
Method in brief: (§3)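 Male mongrel dogs, 9-12 kg. The response threshold was the reflex fasciculation of the back muscles under radiant heat. Testing was at 0.5 and 2 h post-dose, with the end point expressed as percent of control latency.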

[11] = test system: Mus musculus; assay: Analgesic activity in Swiss CD mouse at 56 mg/kg, ip measured 2 hrs post treatment by hot-plate method relative to control; assay type: functional; conditions: route intraperitoneal; method in brief: as §2
[12] = test system: Mus musculus; assay: Analgesic activity in Swiss CD mouse assessed as elevation of response latency at 56 mg/kg, ip measured 2 hrs post treatment by tail flick method relative to control; assay type: functional; conditions: route intraperitoneal; method in brief: as §1
[13] = test system: Mus musculus; assay: Analgesic activity in Swiss CD mouse at 100 mg/kg, ip bid for 4 days measured after 4 days by hot-plate method relative to control; assay type: functional, organism-based; parameters: dose 100 mg/kg
Method in brief: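 Tolerance test in male mice: 100 mg/kg ip bid for 4 days, with hot-plate latency measured against control. A parallel group received morphine sulfate 10 mg/kg ip bid.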

[14] = test system: Mus musculus; assay: Analgesic activity in Swiss CD mouse at 100 mg/kg, ip bid for 4 days by tail flick method relative to control in presence of naloxone; assay type: functional, organism-based; parameters: dose 100 mg/kg
[15] = test system: Mus musculus; assay: Analgesic activity in Swiss CD mouse at 100 mg/kg, ip bid for 4 days measured after naloxone challenge on day 4 by hot-plate method relative to control; assay type: functional, organism-based; parameters: dose 100 mg/kg
[16] = test system: Mus musculus; assay: Analgesic activity in Swiss CD mouse at 100 mg/kg, ip bid for 4 days by hot-plate method relative to control in presence of naloxone; assay type: functional, organism-based; parameters: dose 100 mg/kg
[17] = test system: Canis familiaris; assay: Analgesic activity in po dosed dog assessed as increase in response threshold by radiant heat method; assay type: functional; conditions: Canis lupus familiaris; method in brief: as §3
[18] = test system: Rattus norvegicus; assay: Analgesic activity in Sprague-Dawley CD rat at 32 mg/kg, ip measured 0.5 to 2 hrs post treatment by flinch-jump method relative to control; assay type: functional, organism-based; parameters: dose 32 mg/kg
Method in brief: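 Male rats, 200-300 g, dosed ip (saline solution or suspension). A single rising series of 1-s foot shocks was given just before and at 0.5 and 2 h after dosing. The minimum shock intensity (mA) evoking each behaviour was recorded. No response at the 2.2-mA level counted as activity. At least five rats per dose.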

[19] = test system: Canis familiaris; assay: Analgesic activity in dog assessed as increase in response threshold at 3.2 mg/kg, sc measured 0.5 to 2 hrs post treatment by radiant heat method relative to control; assay type: functional, Canis lupus familiaris; conditions: route subcutaneous
Method in brief: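 Male mongrel dogs (9-12 kg) received the agent sc in saline solution or suspension. The radiant heat stimulus end point was reflex fasciculation of the back muscles. Each animal was tested 0.5 and 2 h after dosing, and the end point was expressed as percent of control latency.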

[20] = test system: Rattus norvegicus; assay: Neuroleptic activity in decarboxylase-inhibited Sprague-Dawley CD rat brain assessed as increase in DOPA accumulation at 0.1 mmol/kg relative to control; assay type: functional; parameters: scale not given: the % may be the effect or the level left
[21] = test system: Rattus norvegicus; assay: Neuroleptic activity in decarboxylase-inhibited Sprague-Dawley CD rat brain assessed as increase in DOPA accumulation at 0.001 mmol/kg relative to control; assay type: functional; parameters: scale not given: the % may be the effect or the level left

SMILES | ED50 [2] | Activity [3] | Activity [4] | Activity [5] | Activity [6] | also measured
Br.COc1ccc(Cl)c2c1CCC(CN1CCOCC1)=C2 | > 32 mg/kg | 136% | 125% | 90% | 95% | Activity [1]: 243%
CCc1ccc2c(c1)C=C(CN1CCCC1)CC2.Cl | – | – | 198% | 130% | – | Activity [7]: Toxic
CCOC(=O)C1(c2ccccc2)CCN(C)CC1 [MEPERIDINE] | – | – | – | – | – | Activity [8]: 296%; Activity [9]: 194%; Activity [10]: Active; Activity [11]: 231%; Activity [12]: 160%
Br.COc1ccc(Cl)c2c1CCC(CN1CCCC1)=C2 | 32 mg/kg | 238% | 135% | 117% | 282% | Activity [13]: Active; Activity [14]: Active; Activity [15]: Active; Activity [16]: Active; ED50 [17]: 16.2 mg/kg; Activity [18]: Active; Activity [19]: 50%; Activity [20]: 288%
CCOC1(c2ccccc2)CCN(CC2=Cc3c(Cl)ccc(OC)c3CC2)CC1 | – | 196% | 157% | 156% | 262% | Activity [21]: 491%
